Reference: ChEMBL document CHEMBL3259629, “Discovery and optimization of piperidyl-1,2,3-triazole ureas as potent, selective, and in vivo-active inhibitors of α/β-hydrolase domain containing 6 (ABHD6)” (J Med Chem, 2013)
Active and inactive are the calls of the source. The calls are words filed in the database; no cut-off is given here.

Key:
[1] = target: T1, Monoacylglycerol lipase ABHD6 (Mus musculus) (UniProt Q8R2Y0); details: Neuro2a, 3 nM
T1 sequence (whole entry): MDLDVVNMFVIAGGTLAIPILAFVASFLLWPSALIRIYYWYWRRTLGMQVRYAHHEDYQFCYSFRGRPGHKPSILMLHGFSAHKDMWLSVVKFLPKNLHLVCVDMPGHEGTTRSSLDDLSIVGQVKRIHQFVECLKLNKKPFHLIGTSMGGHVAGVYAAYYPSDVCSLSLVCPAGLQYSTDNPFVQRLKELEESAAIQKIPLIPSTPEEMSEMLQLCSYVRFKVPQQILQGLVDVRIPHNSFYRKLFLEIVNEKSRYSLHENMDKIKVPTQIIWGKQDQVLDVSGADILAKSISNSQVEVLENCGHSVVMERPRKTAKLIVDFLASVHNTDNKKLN

[2] = target: T2, Lysophosphatidylserine lipase ABHD12 (Mus musculus) (UniProt Q99LR1); details: Neuro2a, 3 nM
T2 sequence (whole entry): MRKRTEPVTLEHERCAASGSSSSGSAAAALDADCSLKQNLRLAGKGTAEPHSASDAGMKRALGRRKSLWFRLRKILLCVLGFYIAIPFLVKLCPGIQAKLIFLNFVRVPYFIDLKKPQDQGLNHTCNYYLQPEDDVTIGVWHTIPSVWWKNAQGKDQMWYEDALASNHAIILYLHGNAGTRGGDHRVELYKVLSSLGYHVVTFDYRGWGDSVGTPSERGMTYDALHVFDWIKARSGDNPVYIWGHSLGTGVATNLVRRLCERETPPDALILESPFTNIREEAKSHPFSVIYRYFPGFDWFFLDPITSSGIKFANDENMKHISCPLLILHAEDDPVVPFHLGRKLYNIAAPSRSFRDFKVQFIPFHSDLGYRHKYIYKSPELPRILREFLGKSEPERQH

Mus musculus [3] = test: In vivo inhibition of carboxylesterase-1 in C57Bl/6 mouse liver at 0.1 to 1 mg/kg, ip after 4 hrs by FP-rhodamine-labelled gel-based competitive ABPP assay; type: functional, organism-based
Method in brief: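 C57Bl/6 mice dosed i.p. at 0.1, 0.5 or 1 mg kg⁻¹ in 18:1:1 saline/ethanol/PEG40 (ethoxylated castor oil), 10 μL g⁻¹. Killed after 4 hr under isoflurane by cervical dislocation. Brain and liver membrane fractions (100,000 × g) labelled with FP-rhodamine or HT-01 (1 μM, 30 min, 37 °C), then SDS-PAGE and in-gel fluorescence scanning. Liver ABHD6 read from HT-01 gels.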

Mus musculus [4] = test: In vivo inhibition of ABHD6 in C57Bl/6 mouse liver at 0.1 mg/kg, ip after 4 hrs by HT-10-labelled gel-based competitive ABPP assay; type: functional; details: C57Bl/6, Liver, route intraperitoneal
Method in brief: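 C57Bl/6 mice dosed i.p. (18:1:1 v/v/v saline/ethanol/PEG40, 10 μL g⁻¹) across 0.1–1 mg kg⁻¹; after 4 hr, anesthetized with isoflurane, euthanized, liver membrane fraction isolated (Dounce homogenization in PBS pH 7.5, 1,400 × g then 100,000 × g spin). Proteome labeled with HT-01 (1 μM, 30 min, 37 °C), SDS-PAGE, in-gel fluorescence; ABHD6 activity versus vehicle.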

[5] = target: T3, Acyl-coenzyme A thioesterase 2, mitochondrial (Mus musculus) (UniProt Q9QYR9); details: Neuro2a, 3 nM
T3 sequence (whole entry): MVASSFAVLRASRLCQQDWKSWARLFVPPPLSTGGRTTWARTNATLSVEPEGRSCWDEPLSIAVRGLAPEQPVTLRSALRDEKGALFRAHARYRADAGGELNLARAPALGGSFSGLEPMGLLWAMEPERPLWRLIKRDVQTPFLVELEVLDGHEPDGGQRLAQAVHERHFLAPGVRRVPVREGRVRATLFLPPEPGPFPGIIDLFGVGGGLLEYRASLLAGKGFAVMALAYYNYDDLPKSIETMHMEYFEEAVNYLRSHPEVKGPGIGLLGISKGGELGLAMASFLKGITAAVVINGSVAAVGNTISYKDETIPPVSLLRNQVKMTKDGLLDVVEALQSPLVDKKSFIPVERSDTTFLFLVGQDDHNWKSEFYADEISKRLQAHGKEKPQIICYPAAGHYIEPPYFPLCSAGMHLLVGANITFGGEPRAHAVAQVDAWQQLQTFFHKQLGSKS

[6] = target: T4, Presenilin-associated rhomboid-like protein, mitochondrial (Mus musculus) (UniProt Q5XJY4); details: Neuro2a, 3 nM
T4 sequence (whole entry): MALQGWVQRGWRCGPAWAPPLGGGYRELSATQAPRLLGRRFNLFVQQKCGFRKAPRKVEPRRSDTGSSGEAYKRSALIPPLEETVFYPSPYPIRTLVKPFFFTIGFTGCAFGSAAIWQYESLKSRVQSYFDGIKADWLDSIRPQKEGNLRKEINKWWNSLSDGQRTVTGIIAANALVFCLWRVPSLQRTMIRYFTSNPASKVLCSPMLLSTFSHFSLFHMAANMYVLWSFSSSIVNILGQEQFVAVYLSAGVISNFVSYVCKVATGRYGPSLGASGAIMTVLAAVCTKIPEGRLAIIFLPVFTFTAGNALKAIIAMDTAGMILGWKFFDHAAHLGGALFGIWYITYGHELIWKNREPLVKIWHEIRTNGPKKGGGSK

[7] = target: T5, Phospholipase DDHD1 (Mus musculus) (UniProt Q80YA3); details: Neuro2a, 3 nM
T5 sequence (whole entry): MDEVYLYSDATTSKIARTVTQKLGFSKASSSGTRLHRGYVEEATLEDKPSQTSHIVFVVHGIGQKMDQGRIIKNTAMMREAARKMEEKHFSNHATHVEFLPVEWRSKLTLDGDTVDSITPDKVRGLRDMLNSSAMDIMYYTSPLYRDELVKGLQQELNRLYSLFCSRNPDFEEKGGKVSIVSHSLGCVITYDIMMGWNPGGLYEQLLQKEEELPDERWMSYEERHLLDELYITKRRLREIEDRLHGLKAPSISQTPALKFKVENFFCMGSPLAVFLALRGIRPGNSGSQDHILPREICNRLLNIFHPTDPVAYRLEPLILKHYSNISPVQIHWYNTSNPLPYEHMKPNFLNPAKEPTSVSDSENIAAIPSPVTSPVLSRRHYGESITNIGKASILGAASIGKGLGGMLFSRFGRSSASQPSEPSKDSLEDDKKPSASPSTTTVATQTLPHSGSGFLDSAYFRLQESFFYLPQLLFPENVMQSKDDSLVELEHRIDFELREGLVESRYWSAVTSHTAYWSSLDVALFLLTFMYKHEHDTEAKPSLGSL

[8] = target: Acyl-protein thioesterase 2 (Mus musculus) (UniProt Q9WTL7); details: Neuro2a, 3 nM
[9] = target: Acyl-protein thioesterase 2 (Mus musculus) (UniProt Q9WTL7); test: Inhibition of FP-rhodamine-labelled recombinant mouse LYPLA2 at 10 uM preincubated for 30 mins followed by FP-rhodamine labelling measured after 30 mins by gel-based competitive ABPP assay

Sequence of Acyl-protein thioesterase 2 (Mus musculus) (Q9WTL7 whole entry): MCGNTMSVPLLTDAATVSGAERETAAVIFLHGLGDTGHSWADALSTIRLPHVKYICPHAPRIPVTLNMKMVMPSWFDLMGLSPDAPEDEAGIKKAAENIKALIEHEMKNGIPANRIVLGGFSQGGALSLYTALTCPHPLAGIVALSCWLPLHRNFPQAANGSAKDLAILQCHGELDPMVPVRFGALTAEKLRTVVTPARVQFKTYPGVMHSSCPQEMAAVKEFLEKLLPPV

Structure (SMILES)	inhibition [1] [%]	inhibition [2] [%]	inhibition (Mus musculus [3])	inhibition in vivo at 0.1 mg/kg (Mus musculus [4]) [%]	inhibition [5] [%]	inhibition [6] [%]	inhibition [7] [%]	inhibition [8] [%]	inhibition [9]
O=C(O)c1cccc(-c2ccc(-c3cn(C(=O)N4CCCCC4Cc4ccccc4)nn3)cc2)c1 (racemic)	> 90	< 50	inactive	80	< 50	< 50	< 50	< 50	
O=C(N1CCCCC1c1ccccc1)n1cc(-c2ccc(-c3cccc(CO)c3)cc2)nn1 (racemic)	> 90	< 50	Active	80	< 50	< 50	< 50	< 50	Active
O=C(c1cccc(-c2ccc(-c3cn(C(=O)N4CCCCC4c4ccccc4)nn3)cc2)c1)N1CCCCC1 (racemic)	> 80	< 50			< 50	< 50	< 50	< 50	Active
